Measured values published in publication PMC4280364 (ChemMedChem, 2014).

How the values were obtained:
D1-active mutant (E578Q) [1] = biological target: T1, D1-active mutant (E578Q) (Homo sapiens, UniProt P55072, E578Q); assay: ATPase assay, D1-active Walker B mutant; assay type: biochemical
Method in brief: (§1)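 Human p97 (WT or the Walker B mutant named), 25 nM monomer, in 50 mM Tris pH 7.4, 20 mM MgCl2, 1 mM EDTA, 0.5 mM TCEP, 0.01% Triton X-100 and 200 μM ATP. An initial 4-dose titration (30, 10, 3.3, 1.1 μM) was run in triplicate, then an 8-dose titration (30 down to 0.04 μM, plus 0). ATPase activity was read with Biomol Green reagent.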

D1-active mutant (E578Q) [2] = biological target: T1, D1-active mutant (E578Q); settings: previous studies of the authors; cited from earlier work
p97-p47 complex [3] = biological target: T2, p97-p47 complex (Homo sapiens, UniProt P55072); settings: cited from earlier work; for inhibition of the p97-p47 complex compared to p97 alone, in words: Figure 1 legend, earlier work of the authors; for fold decrease in potency caused by p47 (p97-p47 complex versus p97): previously found by the authors
wild-type p97 = wild-type p97 (Homo sapiens, UniProt P55072); assay: ATPase assay, wild type p97; assay type: biochemical
Method in brief: as §1

p97-p47 complex [4] = biological target: T2, p97-p47 complex; assay: ATPase assay, p97-p47 complex; assay type: biochemical
Method in brief: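 The p97-p47 complex was formed by adding p47 to 400 nM final with human p97 at 25 nM monomer. Buffer was 50 mM Tris pH 7.4, 20 mM MgCl2, 1 mM EDTA, 0.5 mM TCEP, 0.01% Triton X-100 and 200 μM ATP. Titrations were 4-dose in triplicate (30–1.1 μM), then 8-dose (30–0.04 μM, plus 0). Activity was detected with Biomol Green reagent.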

D2-active mutant (E305Q) = D2-active mutant (E305Q) (Homo sapiens, UniProt P55072, E305Q); assay: ATPase assay, D2-active Walker B mutant; assay type: biochemical
Method in brief: as §1

T1 sequence (P55072 whole entry E578Q): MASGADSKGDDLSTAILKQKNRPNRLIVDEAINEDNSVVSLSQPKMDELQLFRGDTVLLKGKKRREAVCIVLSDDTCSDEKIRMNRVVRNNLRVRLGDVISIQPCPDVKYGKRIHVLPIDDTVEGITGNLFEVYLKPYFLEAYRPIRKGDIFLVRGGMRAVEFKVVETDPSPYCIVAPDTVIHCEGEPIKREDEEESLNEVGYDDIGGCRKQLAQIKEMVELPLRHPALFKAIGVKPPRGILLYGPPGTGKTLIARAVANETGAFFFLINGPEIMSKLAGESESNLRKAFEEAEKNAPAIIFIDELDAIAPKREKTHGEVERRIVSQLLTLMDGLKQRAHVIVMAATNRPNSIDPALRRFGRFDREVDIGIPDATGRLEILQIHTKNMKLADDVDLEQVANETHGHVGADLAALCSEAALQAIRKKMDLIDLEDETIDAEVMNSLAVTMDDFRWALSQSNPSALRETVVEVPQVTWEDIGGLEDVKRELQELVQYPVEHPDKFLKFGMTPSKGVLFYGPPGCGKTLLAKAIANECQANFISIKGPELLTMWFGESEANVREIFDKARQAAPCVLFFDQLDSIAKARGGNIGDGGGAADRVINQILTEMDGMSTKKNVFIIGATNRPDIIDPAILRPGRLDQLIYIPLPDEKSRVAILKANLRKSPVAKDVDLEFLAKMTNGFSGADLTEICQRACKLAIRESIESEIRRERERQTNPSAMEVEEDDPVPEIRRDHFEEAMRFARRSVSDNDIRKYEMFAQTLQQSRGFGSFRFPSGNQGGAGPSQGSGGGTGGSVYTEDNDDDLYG
T2 sequence (P55072 whole entry): as the sequence (P55072 whole entry E578Q) above, with Q578E counted along it
T2 sequence (Q9UNZ2 whole entry partner): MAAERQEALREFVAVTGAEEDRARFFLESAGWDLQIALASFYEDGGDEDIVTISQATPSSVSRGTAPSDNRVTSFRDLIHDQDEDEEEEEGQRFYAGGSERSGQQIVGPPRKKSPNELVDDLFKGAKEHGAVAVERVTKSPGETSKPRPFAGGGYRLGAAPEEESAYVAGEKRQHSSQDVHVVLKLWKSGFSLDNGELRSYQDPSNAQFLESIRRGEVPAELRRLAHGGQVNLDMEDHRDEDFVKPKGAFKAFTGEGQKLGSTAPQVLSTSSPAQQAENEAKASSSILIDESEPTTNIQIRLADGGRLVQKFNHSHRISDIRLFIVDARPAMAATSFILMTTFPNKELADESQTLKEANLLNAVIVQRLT
Chain of D2-active mutant (E305Q) (P55072 whole entry E305Q): as the sequence (P55072 whole entry E578Q) above, with E305Q, Q578E counted along it
Chain of wild-type p97 (P55072 whole entry): as the sequence (P55072 whole entry E578Q) above, with Q578E counted along it

IC50 (wild-type p97) | IC50 (p97-p47 complex [4]) | IC50 (D2-active mutant (E305Q)) | fold increase of IC50 against the D2-active mutant (E305Q) compared to WT p97 (D2-active mutant (E305Q); 200 μM ATP) | selectivity toward the D2 domain (D2-active mutant (E305Q); D2 versus D1) | IC50 (D1-active mutant (E578Q) [1]) | fold increase of IC50 against the D1-active mutant (E578Q) compared to WT p97 (D1-active mutant (E578Q) [1]; 200 μM ATP) | SMILES | domain selectivity D1 versus D2 (E578Q versus E305Q mutants), in words (D1-active mutant (E578Q) [1]; 8-dose titration, Figure 3 / Table S1) | domain selectivity D1 versus D2, in words (D1-active mutant (E578Q) [2]) | inhibition of the p97-p47 complex compared to p97 alone, in words (p97-p47 complex [3]) | fold decrease in potency caused by p47 (p97-p47 complex versus p97) (p97-p47 complex [3])
– | – | – | – | – | – | – | Cc1cc(OCc2nnc(SC3CCCC3)n2-c2cccnc2)ccc1-c1ccc(S(C)(=O)=O)cc1 [NMS-873] | inhibited the ATPase activity of both the D1 and D2 domains | inhibit both the D1 and D2 ATPase domains | – | –
– | – | – | – | – | – | – | COc1cccc2c(NCc3ccccc3)nc(-n3c(N)nc4ccccc43)nc12 [ML240] | – | selectively inhibit D2 | less inhibition of the p97-p47 complex | ~ 50 fold
5.4 µM | 12.3 µM | 7.6 µM | 1.4 fold | 3 fold | 13.1 µM | 2.4 fold | c1ccc(CNc2nc(NCc3ccccc3)c3ccccc3n2)cc1 [DBeQ, N2,N4-dibenzylquinazoline-2,4-diamine] | – | inhibit both the D1 and D2 ATPase domains | – | –
– | – | – | – | – | – | – | c1ccc(CNc2nc(N3CCOc4ccccc43)nc3c2CCCC3)cc1 [ML241] | – | selectively inhibit D2 | less inhibition of the p97-p47 complex | ~ 50 fold
